Reference: ChEMBL document CHEMBL3576814, “N (1)-Fluoroalkyltryptophan Analogues: Synthesis and in vitro Study as Potential Substrates for Indoleamine 2,3-Dioxygenase” (ACS Med Chem Lett, 2015)

Key:
[1] = molecular target: Indoleamine 2,3-dioxygenase 1 (Homo sapiens) (UniProt P14902); experiment: Activity of recombinant human IDO assessed as retention time treated with L-Trp by HPLC analysis
Outline: (§1)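 rhIDO incubation mixtures analysed by HPLC or UPLC, eluting with CH3CN/10 mM ammonium acetate 10/90 or 5/95 (v/v) at 0.7 mL/min. UV detection uses 221 and 284 nm for substrates and 321 or 360 nm for products. Product peaks are collected for mass spectrometry.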

[2] = molecular target: Tryptophan 2,3-dioxygenase (Homo sapiens) (UniProt P48775); experiment: Activity of 10 uM recombinant human TDO assessed as substrate consumption at 100 uM at 37 degC at pH 7.5 after 1 hr by HPLC with fluorescence detection method
Outline: (§2)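 Recombinant human TDO (1 or 10 μM enzyme) incubated with substrate at 100 μM, 37 °C, pH 7.5, for 1 h. Perchloric acid is then added and the mixture analysed by HPLC with fluorescence detection. Read-out is percentage of substrate consumed.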

[3] = Retention time of the compound by HPLC analysis; type: physicochemical; outline: as §1
[4] = molecular target: Tryptophan 2,3-dioxygenase (Homo sapiens) (UniProt P48775); experiment: Activity of 1 uM recombinant human TDO assessed as substrate consumption at 100 uM at 37 degC at pH 7.5 after 1 hr by HPLC with fluorescence detection method; outline: as §2
[5] = molecular target: Indoleamine 2,3-dioxygenase 1 (Homo sapiens) (UniProt P14902); experiment: Activity of recombinant human IDO assessed as retention time treated with 1-Me-L-Trp by HPLC analysis; outline: as §1
[6] = molecular target: Indoleamine 2,3-dioxygenase 1 (Homo sapiens) (UniProt P14902); experiment: Activity of recombinant human IDO assessed as retention time treated with 1-FETrp by HPLC analysis; outline: as §1
[7] = molecular target: Indoleamine 2,3-dioxygenase 1 (Homo sapiens) (UniProt P14902); experiment: Activity of recombinant human IDO assessed as retention time treated with 5-HO-L-Trp by HPLC analysis; outline: as §1

Sequence of Indoleamine 2,3-dioxygenase 1 (Homo sapiens) (P14902 whole entry, looked up): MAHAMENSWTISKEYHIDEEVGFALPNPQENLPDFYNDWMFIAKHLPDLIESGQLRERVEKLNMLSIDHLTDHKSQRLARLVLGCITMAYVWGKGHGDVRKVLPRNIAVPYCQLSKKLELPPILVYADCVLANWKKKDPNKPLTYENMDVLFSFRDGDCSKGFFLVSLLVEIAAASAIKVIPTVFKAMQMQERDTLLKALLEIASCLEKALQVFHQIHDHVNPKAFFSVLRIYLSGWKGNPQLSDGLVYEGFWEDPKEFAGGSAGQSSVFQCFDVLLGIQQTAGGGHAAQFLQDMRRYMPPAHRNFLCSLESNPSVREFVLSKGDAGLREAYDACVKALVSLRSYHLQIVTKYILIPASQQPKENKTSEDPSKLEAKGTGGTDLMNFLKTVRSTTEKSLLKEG
Sequence of Tryptophan 2,3-dioxygenase (Homo sapiens) (P48775 whole entry, looked up): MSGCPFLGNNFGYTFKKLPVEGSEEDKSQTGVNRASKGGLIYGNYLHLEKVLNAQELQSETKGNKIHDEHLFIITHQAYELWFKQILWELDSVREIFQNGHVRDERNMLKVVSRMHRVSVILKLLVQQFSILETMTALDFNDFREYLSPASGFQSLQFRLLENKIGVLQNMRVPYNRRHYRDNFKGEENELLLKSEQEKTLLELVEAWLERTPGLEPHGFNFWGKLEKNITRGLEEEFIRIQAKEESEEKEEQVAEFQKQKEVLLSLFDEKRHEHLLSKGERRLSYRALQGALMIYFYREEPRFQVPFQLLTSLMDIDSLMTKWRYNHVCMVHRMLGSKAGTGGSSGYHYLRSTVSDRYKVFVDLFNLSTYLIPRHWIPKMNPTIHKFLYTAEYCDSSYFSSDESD

For N[C@@H](CC(=O)c1ccccc1NC=O)C(=O)O, the Retention time [1] was 4.3 min.

N[C@@H](Cc1c[nH]c2ccc(O)cc12)C(=O)O [OXITRIPTAN] gave an Activity [2] of 14%, a Retention_time [3] of 5.1 min and an Activity [4] of 0%.

With Cn1cc(C[C@H](N)C(=O)O)c2ccccc21 [(L)-1-METHYLTRYPTOPHAN] the Activity [2] was 3%, the Retention_time [3] was 9.4 min and the Activity [4] was 0%.

With N[C@@H](Cc1c[nH]c2ccccc12)C(=O)O [TRYPTOPHAN] the Activity [2] was 100%, the Retention_time [3] was 5.4 min and the Activity [4] was 67%.

Molecule CNc1ccccc1C(=O)C[C@H](N)C(=O)O has a Retention time [5] of 7.4 min.

With NC(CC(=O)c1ccccc1NCCF)C(=O)O (stereo not given) the Retention time [6] was 7.9 min.

Molecule CC(N)(Cc1c[nH]c2ccccc12)C(=O)O (stereo not given) has a Retention_time [3] of 7 min.

Molecule Nc1ccccc1C(=O)C[C@H](N)C(=O)O has a Retention time [1] of 4.5 min.

NCCc1c[nH]c2ccccc12 [TRYPTAMINE] gave a Retention_time [3] of 9 min.

Work on NC(CC(=O)c1ccccc1N(C=O)CCF)C(=O)O (stereo not given) yielded a Retention time [6] of 5 min.

For CN(C=O)c1ccccc1C(=O)C[C@H](N)C(=O)O, the Retention time [5] was 4.5 min.

NC(Cc1cn(CCF)c2ccccc12)C(=O)O (racemic) showed an Activity [2] of 2%, a Retention_time [3] of 9.2 min and an Activity [4] of 0%.

In the case of N[C@@H](Cc1cn(Cc2cn(CCF)nn2)c2ccccc12)C(=O)O, the Retention_time [3] was 16.4 min.

Work on Nc1ccc(O)cc1C(=O)C[C@H](N)C(=O)O yielded a Retention time [7] of 3.9 min.

CC(C)(C)OC(=O)N[C@@H](Cc1c[nH]c2ccccc12)C(=O)O showed a Retention_time [3] of 5.9 min.

Work on CC(N)Cc1c[nH]c2ccccc12 (stereo not given) yielded a Retention_time [3] of 11.1 min.

CC(=O)N[C@@H](Cc1c[nH]c2ccccc12)C(=O)O [ACETYLTRYPTOPHAN] showed a Retention_time [3] of 7 min.
